# Test results taken from ChEMBL document CHEMBL4190373, “Tumor Targeting with Novel Pyridyl 6-Substituted Pyrrolo[2,3- d]Pyrimidine Antifolates via Cellular Uptake by Folate Receptor α and the Proton-Coupled Folate Transporter and Inhibition of De Novo Purine Nucleotide Biosynthesis” (J Med Chem, 2018).
# pIC50, pKi: −log10 of the molar value. Activity calls are given as the source filed them. The calls are words filed in the database; no cut-off is given here.
# How the values were obtained:
# [1] = biological target: T1, Trifunctional purine biosynthetic protein adenosine-3 (Homo sapiens, UniProt P22102); assay: Inhibition of GARFTase in human KB cells assessed as decrease in [14C]formyl GAR accumulation preincubated for 30 mins followed by [14C]glycine addition measured after 15 hrs in presence of azaserine by ion-exchange chromatographic assay; assay type: cell-based
# T1 sequence (P22102 whole entry): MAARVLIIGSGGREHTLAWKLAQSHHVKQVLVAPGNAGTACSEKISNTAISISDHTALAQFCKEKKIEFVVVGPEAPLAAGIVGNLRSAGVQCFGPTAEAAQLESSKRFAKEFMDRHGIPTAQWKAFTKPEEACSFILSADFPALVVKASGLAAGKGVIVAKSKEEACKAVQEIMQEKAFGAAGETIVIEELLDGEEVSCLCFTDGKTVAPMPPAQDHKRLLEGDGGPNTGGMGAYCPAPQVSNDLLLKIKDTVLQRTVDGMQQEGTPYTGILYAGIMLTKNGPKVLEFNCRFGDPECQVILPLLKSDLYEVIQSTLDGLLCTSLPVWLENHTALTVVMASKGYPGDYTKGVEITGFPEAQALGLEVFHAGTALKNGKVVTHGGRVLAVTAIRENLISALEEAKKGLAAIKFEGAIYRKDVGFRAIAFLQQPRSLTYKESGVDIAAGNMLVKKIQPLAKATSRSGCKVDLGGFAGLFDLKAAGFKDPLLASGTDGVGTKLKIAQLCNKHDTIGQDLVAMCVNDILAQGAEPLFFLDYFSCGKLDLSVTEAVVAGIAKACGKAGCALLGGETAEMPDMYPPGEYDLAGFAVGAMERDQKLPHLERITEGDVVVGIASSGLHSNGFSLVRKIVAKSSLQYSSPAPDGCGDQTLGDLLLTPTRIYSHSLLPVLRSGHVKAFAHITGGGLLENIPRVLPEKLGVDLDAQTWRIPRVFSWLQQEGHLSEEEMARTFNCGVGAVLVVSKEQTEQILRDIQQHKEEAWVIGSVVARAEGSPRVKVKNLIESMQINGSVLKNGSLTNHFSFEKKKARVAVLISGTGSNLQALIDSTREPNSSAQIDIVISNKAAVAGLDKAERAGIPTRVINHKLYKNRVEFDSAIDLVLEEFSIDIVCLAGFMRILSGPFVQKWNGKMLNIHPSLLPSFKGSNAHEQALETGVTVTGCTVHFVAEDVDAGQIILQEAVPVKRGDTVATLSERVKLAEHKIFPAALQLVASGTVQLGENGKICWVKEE
# [2] = tested on: KB; assay: Antiproliferative activity against human KB cells expressing human RFC/FR-alpha/PCFT assessed as reduction in cell viability up to 1000 nM measured after 96 hrs in presence of AICA by Cell-Titer Blue assay; assay type: functional, cell-based
# [3] = Cytotoxicity in RFC-null Chinese hamster R2 cells assessed as reduction in cell viability measured after 96 hrs by Cell-Titer Blue assay; assay type: cell-based; settings: Cricetulus griseus, R2, 96 h
# How it was run: (§1)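 CHO sublines expressing human PCFT (R2/PCFT4) or RFC (PC43-10), transporter-null R2, and empty-vector R2(VC). Continuous drug up to 1000 nM, up to 96 h, CellTiter-Blue fluorescence.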
# [4] = biological target: Folate receptor beta (Homo sapiens) (UniProt P14207); assay: Displacement of [3H]folic acid from human FR-beta receptor expressed in Chinese hamster D4 cells measured after 15 mins; assay type: cell-based
# Chain of Folate receptor beta (Homo sapiens) (P14207 17-230 limits assumed): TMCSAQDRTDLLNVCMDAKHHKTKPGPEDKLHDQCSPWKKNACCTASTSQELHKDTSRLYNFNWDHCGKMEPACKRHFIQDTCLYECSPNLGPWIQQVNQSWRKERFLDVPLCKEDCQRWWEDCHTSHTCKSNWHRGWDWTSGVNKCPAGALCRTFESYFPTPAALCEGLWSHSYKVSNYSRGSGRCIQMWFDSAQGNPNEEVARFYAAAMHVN
# [5] = tested on: KB; assay: Antiproliferative activity against human KB cells expressing human RFC/FR-alpha/PCFT assessed as reduction in cell viability measured after 96 hrs by Cell-Titer Blue assay; assay type: functional, cell-based
# [6] = biological target: Folate receptor alpha (Homo sapiens) (UniProt P15328); assay: Displacement of [3H]folic acid from human FR-alpha receptor expressed in Chinese hamster RT16 cells measured after 15 mins; assay type: cell-based
# Chain of Folate receptor alpha (Homo sapiens) (P15328 25-234 limits assumed): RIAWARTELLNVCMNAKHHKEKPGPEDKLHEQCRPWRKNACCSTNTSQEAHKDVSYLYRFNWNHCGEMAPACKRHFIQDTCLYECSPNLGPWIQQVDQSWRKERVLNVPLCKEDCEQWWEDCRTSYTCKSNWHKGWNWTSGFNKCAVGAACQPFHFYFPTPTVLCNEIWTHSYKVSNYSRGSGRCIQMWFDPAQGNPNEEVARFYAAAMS
# How it was run: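 RT16 (FRα) or D4 (FRβ) CHO cells, ~5 x 10^6 per dish, stripped of bound folate with pH 3.5 acetate buffer. Then incubated in HEPES-buffered saline pH 7.4 with 50 nM [3H]folic acid ± unlabeled ligand 1-1000 nM. Bound label normalized to protein. […] Mean ± SE, 3 experiments.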
# [7] = Growth inhibition of Chinese hamster R2(VC) cells after 96 hrs celltiter-blue assay; settings: Cricetulus griseus; how it was run: as §1
# [8] = tested on: KB; assay: Antiproliferative activity against human KB cells expressing human RFC/FR-alpha/PCFT assessed as reduction in cell viability measured after 96 hrs in presence of folic acid by Cell-Titer Blue assay; assay type: functional, cell-based
# [9] = tested on: KB; assay: Antiproliferative activity against human KB cells expressing human RFC/FR-alpha/PCFT assessed as reduction in cell viability up to 1000 nM measured after 96 hrs in presence of adenosine by Cell-Titer Blue assay; assay type: functional, cell-based
# [10] = tested on: KB; assay: Antiproliferative activity against human KB cells expressing human RFC/FR-alpha/PCFT assessed as reduction in cell viability up to 1000 nM measured after 96 hrs in presence of thymidine by Cell-Titer Blue assay; assay type: functional, cell-based
# [11] = biological target: T2, Proton-coupled folate transporter (Homo sapiens) (UniProt Q96NT5); assay: Inhibition of [3H]MTX uptake at human PCFT expressed in Chinese hamster R2/PCFT4 cells at 1 uM at pH 5.5 by scintillation counting method relative to control; assay type: cell-based
# T2 sequence (whole entry): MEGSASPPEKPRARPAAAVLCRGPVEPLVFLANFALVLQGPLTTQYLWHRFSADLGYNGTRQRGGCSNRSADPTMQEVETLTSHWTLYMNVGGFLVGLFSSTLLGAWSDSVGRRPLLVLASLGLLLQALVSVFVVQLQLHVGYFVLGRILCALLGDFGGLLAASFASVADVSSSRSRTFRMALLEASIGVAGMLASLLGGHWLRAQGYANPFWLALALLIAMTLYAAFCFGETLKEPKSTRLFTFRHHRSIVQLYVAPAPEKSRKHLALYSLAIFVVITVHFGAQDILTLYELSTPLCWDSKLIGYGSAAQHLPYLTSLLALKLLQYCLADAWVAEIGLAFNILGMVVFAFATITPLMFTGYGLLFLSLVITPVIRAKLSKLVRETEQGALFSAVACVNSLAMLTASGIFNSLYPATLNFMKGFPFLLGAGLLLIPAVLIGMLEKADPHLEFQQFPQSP
# How it was run: (§2)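 Buffers: MES-buffered saline pH 5.5 or HEPES-buffered saline pH 6.8, with 1 or 10 µM inhibitor. Quenched with ice-cold DPBS, counted by scintillation, normalized to protein and untreated controls. Mean ± SE, 3 experiments.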
# [12] = biological target: T2, Proton-coupled folate transporter (Homo sapiens); settings: 1 uM
# [13] = biological target: T2, Proton-coupled folate transporter (Homo sapiens); assay: Inhibition of [3H]MTX uptake at human PCFT expressed in Chinese hamster R2/PCFT4 cells at 10 uM at pH 5.5 by scintillation counting method relative to control; assay type: cell-based; how it was run: as §2
# [14] = biological target: T2, Proton-coupled folate transporter (Homo sapiens); assay: Inhibition of [3H]MTX uptake at human PCFT expressed in Chinese hamster R2/PCFT4 cells at 10 uM at pH 6.8 by scintillation counting method relative to control; assay type: cell-based; how it was run: as §2
# [15] = tested on: IGROV-1; assay: Antiproliferative activity against human IGROV1 cells expressing human FR-alpha/PCFT assessed as reduction in cell viability measured after 96 hrs in presence of folic acid by Cell-Titer Blue assay; assay type: functional, cell-based; settings: IGROV-1, 96 h
# How it was run: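 IGROV1 growth inhibition in folate-free RPMI 1640 with 10% dialyzed FBS, 2 nM leucovorin and 2 mM L-glutamine, with 200 nM folic acid added to block FR-mediated uptake. Drug present continuously up to 1000 nM for up to 96 h. Readout by CellTiter-Blue fluorescence.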
# [16] = biological target: T2, Proton-coupled folate transporter (Homo sapiens); assay: Inhibition of [3H]MTX uptake at human PCFT expressed in Chinese hamster R2/PCFT4 cells at 1 to 10 uM at pH 5.5 to 6.8 by scintillation counting method; assay type: cell-based; how it was run: as §2
# [17] = tested on: IGROV-1; assay: Antitumor activity against human IGROV1 cells xenografted in folate-deficient diet fed ICR SCID mouse assessed as tumor growth delay time at 150 mg/kg, iv administered every 2 days for 8 times starting on day 3 measured twice per week; assay type: functional
# How it was run: (§3)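 Female SCID mice, 10 weeks, ~20 g. Fed folate-deficient or folate-replete diet from 14 days before bilateral s.c. IGROV1 tumor fragments (30-60 mg, trocar). […] Weighed daily, tumors measured twice weekly. Growth delay = T-C days to 1000 mg, median.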
# [18] = tested on: IGROV-1; assay: Antitumor activity against human IGROV1 cells xenografted in high folate diet fed ICR SCID mouse assessed as tumor growth inhibition at 150 mg/kg, iv administered every 2 days for 8 times starting on day 3 measured twice per week; assay type: functional, organism-based; how it was run: as §3
# [19] = tested on: IGROV-1; assay: Antitumor activity against human IGROV1 cells xenografted in folate-deficient diet fed ICR SCID mouse assessed as tumor growth inhibition at 150 mg/kg, iv administered every 2 days for 8 times starting on day 3 measured twice per week up to 49 days; assay type: functional, organism-based; how it was run: as §3
# [20] = tested on: IGROV-1; assay: Antiproliferative activity against human IGROV1 cells expressing human FR-alpha/PCFT assessed as reduction in cell viability measured after 96 hrs by Cell-Titer Blue assay; assay type: functional, cell-based; settings: IGROV-1, 96 h
# [21] = tested on: Mus musculus; assay: Toxicity in folate-deficient diet fed ICR SCID mouse assessed as body weight loss at 150 mg/kg, iv administered every 2 days for 8 times starting on day 3 measured twice per week; assay type: organism-based; settings: in vivo, 48 h; how it was run: as §3
# [22] = biological target: T3, Proton-coupled folate transporter (Homo sapiens, UniProt Q96NT5); assay: Inhibition of [3H]MTX uptake at human PCFT expressed in Chinese hamster R2/PCFT4 cells at pH 5.5 measured after 2 mins by Dixon plot analysis; assay type: cell-based
# T3 sequence (Q96NT5 whole entry): T2 sequence (whole entry)
# [23] = tested on: Mus musculus; assay: Toxicity in folate-deficient diet fed ICR SCID mouse assessed as body weight loss at […], iv administered every 4 days for 4 times starting on day 3 measured twice per week; settings: in vivo
# [24] = tested on: IGROV-1; assay: Antitumor activity against human IGROV1 cells xenografted in folate-deficient diet ICR SCID mouse assessed as tumor growth delay time at […], iv administered every 4 days for 4 times starting on day 3 measured twice per week
structure (smiles),measurement,setting,value
Nc1nc2[nH]c(CCCCc3ccc(C(=O)N[C@@H](CCC(=O)O)C(=O)O)cn3)cc2c(=O)[nH]1,pIC50,[1],8.32
same,Activity,[2],inactive
same,pIC50,[3],< 6.00
same,inhibition,[4],Active
same,pIC50,[5],7.76
same,inhibition,[6],Active
same,pIC50,[7],< 6.00
same,pIC50,[8],< 6.00
same,Activity,[9],inactive
same,Activity,[10],Active
Nc1nc2[nH]c(CCCCc3ccc(C(=O)N[C@@H](CCC(=O)O)C(=O)O)cc3)cc2c(=O)[nH]1,inhibition,[11],50%
same,pIC50,[3],< 6.00
same,inhibition,[6],Active
same,pIC50,[7],< 6.00
same,inhibition,[12],0%
same,pIC50,[8],< 6.00
same,inhibition,[13],> 90%
same,inhibition,[14],35%
same,pIC50,[15],< 6.00
CN(Cc1cnc2nc(N)nc(N)c2n1)c1ccc(C(=O)N[C@@H](CCC(=O)O)C(=O)O)cc1 [METHOTREXATE],pIC50,[7],< 6.00
CN(Cc1cnc2nc(N)nc(N)c2n1)c1ccc(C(=O)N[C@@H](CCCNC(=O)c2ccccc2C(=O)O)C(=O)O)cc1,inhibition,[16],inactive
Nc1nc2[nH]c(CCCCc3ccc(C(=O)N[C@@H](CCC(=O)O)C(=O)O)nc3)cc2c(=O)[nH]1,Time,[17],45 days
same,TGI,[18],inactive
same,TGI,[19],Active
same,Activity,[2],inactive
same,inhibition,[11],70%
same,pIC50,[3],< 6.00
same,pIC50,[5],9.43
same,pIC50,[7],< 6.00
same,pIC50,[20],9.17
same,inhibition,[12],10%
same,pIC50,[8],6.43
same,inhibition,[13],> 90%
same,Activity,[9],inactive
same,inhibition,[14],40%
same,pIC50,[15],6.07
same,Activity,[10],Active
same,Activity,[21],5%
same,pKi,[22],6.48
Nc1nc2[nH]c(CCC#Cc3ccc(C(=O)N[C@@H](CCC(=O)O)C(=O)O)nc3)cc2c(=O)[nH]1,pIC50,[3],< 6.00
same,pIC50,[5],< 6.00
same,pIC50,[7],< 6.00
same,pIC50,[8],< 6.00
C#CCC(Cc1cnc2nc(N)nc(N)c2n1)c1ccc(C(=O)N[C@@H](CCC(=O)O)C(=O)O)cc1 (mixture of isomers) [PRALATREXATE],pIC50,[3],6.09
same,pIC50,[7],< 6.00
Nc1nc2[nH]c(CCC#Cc3ccc(C(=O)N[C@@H](CCC(=O)O)C(=O)O)cn3)cc2c(=O)[nH]1,pIC50,[3],< 6.00
same,pIC50,[5],< 6.00
same,pIC50,[7],< 6.00
same,pIC50,[8],< 6.00
Nc1nc2[nH]cc(CCc3ccc(C(=O)N[C@@H](CCC(=O)O)C(=O)O)cc3)c2c(=O)[nH]1 [PEMETREXED],inhibition,[11],85%
same,Activity,[23],14%
same,pIC50,[3],6.07
same,Time,[24],0 days
same,inhibition,[12],40%
same,inhibition,[14],75%
Nc1nc2[nH]c(CCC#Cc3cccc(C(=O)N[C@@H](CCC(=O)O)C(=O)O)n3)cc2c(=O)[nH]1,pIC50,[3],< 6.00
same,pIC50,[5],< 6.00
same,pIC50,[7],< 6.00
same,pIC50,[8],< 6.00
Nc1nc2[nH]c(CCCCc3cccc(C(=O)N[C@@H](CCC(=O)O)C(=O)O)n3)cc2c(=O)[nH]1,Activity,[2],inactive
same,pIC50,[3],< 6.00
same,inhibition,[4],inactive
same,pIC50,[5],6.18
same,inhibition,[6],inactive
same,pIC50,[7],< 6.00
same,pIC50,[8],< 6.00
same,Activity,[9],inactive
same,Activity,[10],Active
